Results from different studies.
Target: Inhibitor of nuclear factor kappa-B kinase subunit epsilon (IKBKE, Homo sapiens, UniProt Q14164)
One construct used (Q14164 1-716): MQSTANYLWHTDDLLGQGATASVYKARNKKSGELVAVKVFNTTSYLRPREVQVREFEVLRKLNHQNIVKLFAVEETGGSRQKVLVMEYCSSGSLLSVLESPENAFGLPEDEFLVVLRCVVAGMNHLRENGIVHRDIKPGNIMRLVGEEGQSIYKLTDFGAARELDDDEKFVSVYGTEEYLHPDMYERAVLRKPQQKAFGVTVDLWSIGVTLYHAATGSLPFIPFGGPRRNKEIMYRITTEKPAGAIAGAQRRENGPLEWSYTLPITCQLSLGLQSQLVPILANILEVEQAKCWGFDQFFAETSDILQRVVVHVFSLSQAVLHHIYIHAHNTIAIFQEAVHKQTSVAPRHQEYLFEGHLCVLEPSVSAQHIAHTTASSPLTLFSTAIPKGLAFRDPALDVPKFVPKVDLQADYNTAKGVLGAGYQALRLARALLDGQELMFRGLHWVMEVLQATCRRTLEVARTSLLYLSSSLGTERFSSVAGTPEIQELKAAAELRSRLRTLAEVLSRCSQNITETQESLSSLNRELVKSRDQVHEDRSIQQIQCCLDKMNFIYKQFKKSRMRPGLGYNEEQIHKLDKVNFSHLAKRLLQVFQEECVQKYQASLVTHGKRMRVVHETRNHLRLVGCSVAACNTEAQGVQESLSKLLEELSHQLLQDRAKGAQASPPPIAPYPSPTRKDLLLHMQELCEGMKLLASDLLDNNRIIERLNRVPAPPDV

SMILES | read-out | mode | technique | tested at | measurement | result
Cc1nn(C)cc1-c1nc2c(N3CCN(Cc4ccc(Cl)cc4)CC3)c(Cl)cnc2[nH]1 | binding |  | competition with immobilised ligand | 1 µM | remaining binding | 100%
O=c1[nH]c2ccccc2n1C1CCN(Cc2ccc(-c3[nH]c4cc5ncnc5cc4nc3-c3ccccc3)cc2)CC1 | enzyme activity |  |  | 0.5 µM | remaining activity | 91.9%
Cn1cc(-c2cc(F)cc(N3CCn4c(cc5c4CCCC5)C3=O)c2CO)cc(Nc2ccc(N3CCN(C4COC4)CC3)cn2)c1=O | enzyme activity | inhibitor |  | 0.1 µM | inhibition | 12%
COc1ncccc1-c1cnn2ccc(N3CCN(C(=O)OC(C)C)CC3)nc12 | binding |  | competition with immobilised ligand | 1 µM | remaining binding | 69%
Cn1cncc1[C@@](O)(COc1ccc(C#N)cc1-c1ccc(OC(F)(F)F)cc1)c1ccc(C#N)cc1 | cell-free assay |  | competition with immobilised ligand | 1 µM | remaining binding | 100%
Nc1ncc(-c2nc(N3CCOCC3)nc(N3CCOCC3)n2)c(C(F)F)n1 | binding |  | competition with immobilised ligand | 10 µM | remaining binding | 99%
N#CC1(c2ccccn2)CCN(Cc2cc(C(=O)O)c(=O)n3ccccc23)CC1 | cell-free assay |  | competition with immobilised ligand | 1 µM | remaining binding | 88%
CC(C)(C)c1cc(C=C(C#N)C#N)cc(Br)c1O | enzyme activity | inhibitor |  | 0.5 µM | remaining activity | 86.8%
Cn1cc(-c2cccc(N3CCc4c(sc5c4CC(C)(C)C5)C3=O)c2CO)cc(Nc2ccncn2)c1=O | enzyme activity | inhibitor |  | 1 µM | inhibition | 9%
